Consider 6 compounds from ChEMBL document CHEMBL1126599, “Specific sequestering agents for the actinides. 21. Synthesis and initial biological testing of octadentate mixed catecholate-hydroxypyridinonate ligands” (J Med Chem, 1993).

The species named for series [1] is Mus musculus. Nature of the series: Percent of injected 238-Plutonium(IV) in mice whole body at 24 h. Type of series: ADME, organism-based. The following applies: in vivo. The method in brief: (§1)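 Mice received plutonium(IV)-238 citrate iv. At 1 h, normally fed mice got ligand at 30 μmol kg-1 in 0.14 M NaCl by ip injection, then water only. Each five-mouse group was housed in one metabolic cage to collect urine and feces. Mice were killed at 24 h. Pu was expressed as % of injected dose, normalized to 100% recovery. Kidneys and excreta were pooled per group. Saline-injected controls were killed at 24 h.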

Series [2] is described as follows: Removal of 238-Plutonium(IV) in urine after 4-24 h. It is filed as ADME, tissue-based. The gist of the method:
as §1

For series [3], the species on record is Mus musculus. Nature of the series: Percent of injected 238-Plutonium(IV) in mice kidneys at 24 h. Type of series: ADME, organism-based, Kidney. Conditions: in vivo. The gist of the method: as §1
The species named for series [4] is Mus musculus. Nature of the series: Percent of injected 238-Plutonium(IV) in mice liver at 24 h. Type of series: ADME, organism-based. The following applies: in vivo. The gist of the method:
as §1

A short description of series [5]: Removal of 238-Plutonium(IV) in urine after 0-4 h. Type of series: ADME, tissue-based. The method in brief:
as §1

Series [6] is described as follows: Removal of 238-Plutonium(IV) in gastrointestinal (GI) contents at 24 h. It is filed as ADME. The method in brief:
as §1

Series [7] in a line: Removal of 238-Plutonium(IV) in feces at 24 h. Type of series: ADME. The method in brief:
as §1

For series [8], the species on record is Mus musculus. Nature of the series: Percent of injected 238-Plutonium(IV) in mice soft tissue at 24 h. It is filed as ADME, organism-based. Conditions: in vivo. The gist of the method: as §1
For series [9], the species on record is Mus musculus. Nature of the series: Percent of injected 238-Plutonium(IV) in mice skeleton at 24 h. Conditions: in vivo. It is filed as ADME, organism-based. The method in brief: as §1
The nature of series [10]: Removal of 238-Plutonium(IV) in urine after 0-24 h. It is filed as ADME, tissue-based. The method in brief:
as §1

A short description of series [11]: Removal of 238-Plutonium(IV) in feces at 24 hr (orally administered). Type of series: ADME. Conditions: po. The gist of the method:
(§2)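 Mice were fasted 18 h and given plutonium(IV)-238 citrate iv. At 3 min, ligand at 30 μmol kg-1 in 0.14 M NaCl was given by gastric intubation, with a little food at 4 h. Urine (0–4 h, 4–24 h) and feces were collected per five-mouse group in a metabolic cage. Mice were killed at 24 h. Tissue and GI Pu was expressed as % injected dose, normalized to 100% recovery. Kidneys and excreta were pooled per group. Fasted controls were included.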

Series [12] relates to Mus musculus. Nature of the series: Percent of injected 238-Plutonium(IV) in mice skeleton at 24 hr (orally administered). The following applies: in vivo, po. Type of series: ADME, organism-based. The gist of the method: as §2
Series [13] concerns Mus musculus. Nature of the series: Percent of injected 238-Plutonium(IV) in mice whole body at 24 hr (orally administered). Type of series: ADME, organism-based. The following applies: in vivo, po. The gist of the method:
as §2

The nature of series [14]: Removal of 238-Plutonium(IV) in urine after 0-4 hr (orally administered). Conditions: po. Type of series: ADME, tissue-based. The method in brief:
as §2

Series [15] in a line: Removal of 238-Plutonium(IV) in gastrointestinal (GI) contents at 24 hr (orally administered). Conditions: po. It is filed as ADME. The gist of the method: as §2
Series [16] relates to Mus musculus. Description: Percent of injected 238-Plutonium(IV) in mice soft tissue at 24 hr (orally administered). Type of series: ADME, organism-based. Conditions: in vivo, po. The gist of the method: as §2
Series [17] relates to Mus musculus. Description: Percent of injected 238-Plutonium(IV) in mice liver at 24 hr (orally administered). Type of series: ADME, organism-based. Conditions: in vivo, po. The method in brief: as §2
Series [18] has as its system Mus musculus. Nature of the series: Percent of injected 238-Plutonium(IV) in mice kidneys at 24 hr (orally administered). It is filed as ADME, organism-based, Kidney. Conditions: in vivo, po. The method in brief: as §2
Series [19] is described as follows: Removal of 238-Plutonium(IV) in urine after 0-24 hr (orally administered). Type of series: ADME, tissue-based. Conditions: po; in the assay text read “4-24 hr” for “0-24 hr”. The method in brief: as §2
In series [20] the test system is Mus musculus. Nature of the series: Percent of injected 238-Plutonium(IV) in mice kidney at 24 hr (orally administered). The following applies: in vivo, po. It is filed as ADME, organism-based. The gist of the method: as §2
Series [21] in a line: Removal of 238-Plutonium(IV) in urine after 4-24 hr (orally administered). Type of series: ADME, tissue-based. Conditions: po. The gist of the method: as §2
Series [22] can be described thus: Removal of 238-Plutonium(IV) in urine at 0-4 hr (orally administered). It is filed as ADME, tissue-based. Conditions: po. The method in brief:
as §2

The nature of series [23]: Removal of 238-Plutonium(IV) in urine at 4-24 hr (orally administered). It is filed as ADME, tissue-based. Conditions: po. The method in brief: as §2
Series [24] is described as follows: Removal of 238-Plutonium(IV) in urine 0-4 h (orally administered). Type of series: ADME. The following applies: po. The gist of the method:
as §2

Series [25] is described as follows: Removal of 238-Plutonium(IV) in urine 4-24 hr (orally administered). It is filed as ADME. The following applies: po. The method in brief: as §2

As to `O=C(NCCCN(CCCCN(CCCNC(=O)c1cc(S(=O)(=O)O)cc(O)c1O)C(=O)c1cc(S(=O)(=O)O)cc(O)c1O)C(=O)c1cc(S(=O)(=O)O)cc(O)c1O)c1cc(S(=O)(=O)O)cc(O)c1O`, the ID in the series filed under Mus musculus [1] was 35%; in [2] it was 4%; in the series listed under Mus musculus [3], 0.9%; in the series filed under Mus musculus [4], 25%; in [5], 58%; in series [6], 2.9%. In addition, the results for the ID (in series [7]; in the series filed under Mus musculus [8]; in the series filed under Mus musculus [9]) were 0.4%, 2.8% and 6.7%, respectively.
With `O=C(NCCCN(CCCCN(CCCNC(=O)c1cccc(O)c1O)C(=O)c1cccc(O)c1O)C(=O)c1cccc(O)c1O)c1cccc(O)c1O`, the ID was 53% in the series filed under Mus musculus [1]; 4.3% in the series filed under Mus musculus [3]; 26% in the series listed under Mus musculus [4]; 9.4% in [10]; 8.6% in [6]; 28% in series [7]. The ID in the series listed under Mus musculus [8] was 5.1%; in the series filed under Mus musculus [9], 18%.
As to `O=C(NCCCN(CCCCN(CCCNC(=O)c1cccc(O)c1O)C(=O)c1cccc(=O)n1O)C(=O)c1cccc(O)c1O)c1cccc(O)c1O`, the ID in [11] is given as 4.5%; in the series with Mus musculus [12] it was 30%; in the series filed under Mus musculus [1], 33%; in [2], 3.1%; in the series listed under Mus musculus [3], 3.1%; in the series filed under Mus musculus [4], 12%. In addition, the ID in the series with Mus musculus [13] was found to be 82%; in series [14] it was 8.3%; in series [15] it was 1.8%; with Mus musculus [16] it was 4.5%; in the series on Mus musculus [17] it was 43%; in [5], 9.1%. Further, the ID in series [6] was found to be 12%; in series [7], 43%; in the series filed under Mus musculus [8], 4%; in the series listed under Mus musculus [9] it was 13%; in the series on Mus musculus [18], 3%; in series [19], 2.3%.
For `O=C(NCCCN(CCCCN(CCCNC(=O)c1cccc(=O)n1O)C(=O)c1cccc(=O)n1O)C(=O)c1cccc(=O)n1O)c1cccc(=O)n1O`, the ID in [11] amounted to 50%; with Mus musculus [12], 12%; in the series filed under Mus musculus [1] it was 18%; in series [2] it was 2%; in the series listed under Mus musculus [3], 0.2%; in the series filed under Mus musculus [4], 8.9%. The ID came to 24% in the series with Mus musculus [13]; 23% in series [14]; 0.1% with Mus musculus [20]; 1.4% in [15]; 1.3% in the series on Mus musculus [16]; 11% with Mus musculus [17]. Further, the ID in [5] was 23%; in series [21], 2.7%; in series [6], 36%; in series [7], 21%; in the series filed under Mus musculus [8] it was 1.6%; in the series listed under Mus musculus [9], 7.5%.
Consider `O=C(O)c1ccc(C(=O)NCCCN(CCCCN(CCCNC(=O)c2ccc(C(=O)O)c(O)c2O)C(=O)c2ccc(C(=O)O)c(O)c2O)C(=O)c2ccc(C(=O)O)c(O)c2O)c(O)c1O`, for which the ID worked out at 3.3% in [11]; 32% in the series on Mus musculus [12]; 29% in the series filed under Mus musculus [1]; 4.6% in series [2]; 2.6% in the series filed under Mus musculus [3]; 11% in the series filed under Mus musculus [4]. Also, the ID in series [22] amounted to 30%; in [23] it was 9.5%; with Mus musculus [13], 56%; in series [15] it was 1%; in the series with Mus musculus [16] it was 3.9%; with Mus musculus [17], 19%. The ID in [5] was found to be 44%; in [6] it was 12%; in series [7] it was 4.8%; in the series filed under Mus musculus [8], 4.8%; in the series listed under Mus musculus [9] it was 11%; in the series with Mus musculus [18], 1.5%.
With `O=C(NCCCN(CCCCN(CCCNC(=O)c1cccc(O)c1O)C(=O)c1cccc(=O)n1O)C(=O)c1cccc(=O)n1O)c1cccc(O)c1O`, the ID in series [11] is 13%; in the series with Mus musculus [12], 26%; in the series filed under Mus musculus [1], 37%; in [2], 4.1%; in the series listed under Mus musculus [3], 2%; in the series listed under Mus musculus [4], 21%. Moreover, the ID in series [24] stood at 12%; with Mus musculus [13] it was 68%; in series [15], 1.9%; in the series on Mus musculus [16], 4.7%; in [25], 4%; in the series with Mus musculus [17], 35%. For the same compound, the ID in series [5] stood at 7.9%; in series [6] it was 20%; in series [7], 31%; in the series filed under Mus musculus [8], 2.4%; in the series listed under Mus musculus [9], 12%; with Mus musculus [18], 3.3%.
